Results on one compound are retold here after publication PMC3227224 (The Journal of neuroscience : the official journal of the …, 2011).

For this assay, the system named is γ-secretase. Type of assay: in vivo, J20 hAPP transgenic mice. Summed up: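 Mice of either sex, probe guide in left hippocampus (bregma −3.1 mm, 2.5 mm lateral, 1.2 mm below dura, 12° angle), freely moving in Raturn cages on 12 h light/dark. γ-Secretase inhibitor 3 mg/kg i.p. given during ongoing microdialysis; hourly dialysates in refrigerated collector. Aβ38/40/42 by multiplex electrochemiluminescence (C-terminal-specific capture, SULFO-TAG 6E10 detection), in duplicate; half-lives calculated.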

As to `C[C@H](NC(=O)Cc1cc(F)cc(F)c1)C(=O)N[C@H]1N=C(c2ccccc2)c2ccccc2N(C)C1=O` [Compound E], the “t1/2 of decline of total ISF Aβ after Compound E” value (3 mo tg (plaque-free) J20 mice, Compound E 3 mg/kg i.p. at time 0 h, ISF sampled hourly at 1 μl/min, Aβ ELISA) is ~ 2 h. Also, the “ISF Aβ38, Aβ40 and Aβ42 after Compound E in young mice” value (young plaque-free (3 mo) tg mouse, first 5 h after Compound E 3 mg/kg i.p.) is “all 3 peptides fell together”.
